Assay results published in ChEMBL document CHEMBL3352378, “Novel carbazole inhibits phospho-STAT3 through induction of protein-tyrosine phosphatase PTPN6” (J Med Chem, 2014).
The source made the active and inactive calls. The calls are words filed in the database; no cut-off is given here.

Columns and labels:
[1] = system: SUM1315MO2; test: Cytotoxicity against human SUM1315MO2 cells after 72 hrs by MTT assay; type: functional, cell-based
Method in brief: (§1)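 Cells exposed to increasing concentrations for about 72 h, and viability read by MTT. EC50 fitted with CompuSyn. Two independent experiments, each in triplicate, mean ± SEM. Compound stocks 10 mM in DMSO.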

[2] = biological target: Signal transducer and activator of transcription 3 (Homo sapiens) (UniProt P40763); test: Inhibition of STAT3 in human SUM149PT cells assessed as reduction of STAT3 phosphorylation at Y705 after 24 hrs by Western blotting analysis; type: cell-based
Method in brief: (§2)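 HS578T and SUM149PT cells given increasing concentrations for 24 h. Lysates immunoblotted with the indicated antibodies, β-actin as loading control.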

[3] = biological target: Signal transducer and activator of transcription 3 (Homo sapiens) (UniProt P40763); test: Inhibition of STAT3 in human SUM149PT cells assessed as reduction of cyclin D1 level at 0.3 to 3 uM after 24 hrs by Western blotting analysis; type: cell-based; method in brief: as §2
[4] = system: Hs-578T; test: Cytotoxicity against human Hs578T cells after 72 hrs by MTT assay; type: functional, cell-based; method in brief: as §1
[5] = system: Hs-578T; test: Induction of PTPN6 mRNA expression in human Hs578T cells after 24 hrs by RT-PCR analysis; type: functional, cell-based
Method in brief: (§3)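 HS578T and SUM149PT cells given increasing concentrations for 24 h. PTPN6 mRNA measured by RT-PCR, with GAPDH as loading control.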

[6] = system: Mus musculus; test: Toxicity in athymic Balb/c nude mouse xenografted with human SUM149 cells assessed as loss of appetite at 10 to 30 mg/kg, ip administered every other day for 5 days; type: organism-based; parameters: dose 10-30 mg/kg, route intraperitoneal; conditions: in vivo, 120 h
Method in brief: (§4)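 SUM149 cells (3×10^6) implanted subcutaneously in the right auxiliary region of male and female athymic nude mice (18–22 g). Groups of five, randomized; dosed ip every other day at 10 or 30 mg/kg from 1 mg/mL Cremophore 10%/PEG400 3%/PBS vehicle, vehicle control. Tumor volume by caliper (L×w×w/2); body weight, appetite, activity and lethargy monitored.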

[7] = system: A549; test: Antitumor activity against human A549 cells xenografted in athymic Balb/c nude mouse at 10 mg/kg, ip administered every other day for 27 days measured on day 5; type: functional; conditions: route intraperitoneal, read-out: TGI
Method in brief: (§5)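 Male and female athymic nude mice (18–22 g) implanted subcutaneously in the right auxiliary region with 3×10^6 A549 cells. Mice were randomized into groups of five 3 days after implantation, and dosing started at about 50 mm³ tumor. Working solution 1 mg/mL in 10% Cremophore/3% PEG400/87% PBS; ip every other day, vehicle control. Caliper volume L×w×w/2, mean ± SEM, n = 5.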

[8] = system: Mus musculus; test: Toxicity in athymic Balb/c nude mouse xenografted with human SUM149 cells assessed as decreased activity at 10 to 30 mg/kg, ip administered every other day for 5 days; type: organism-based; parameters: dose 10-30 mg/kg, route intraperitoneal; conditions: in vivo, 120 h; method in brief: as §4
[9] = biological target: Signal transducer and activator of transcription 3 (Homo sapiens) (UniProt P40763); test: Inhibition of STAT3 in human MCF7 cells assessed as reduction of IL-6 induced transactivation incubated for 1 hr prior to IL-6 challenge measured after 16 hrs by luciferase reporter gene assay; type: cell-based
Method in brief: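 Cells transfected with the APRE-Luc STAT3-responsive reporter. Pretreated 1 h with increasing concentrations, then given 5 ng/mL IL-6: 2 h for HS578T, 16 h for MCF7. Luciferase read afterwards; relative activity as mean ± SD of triplicates.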

[10] = system: MDA-MB-231; test: Cytotoxicity against human MDA-MB-231 cells after 72 hrs by MTT assay; type: functional, cell-based; method in brief: as §1
[11] = biological target: Signal transducer and activator of transcription 3 (Homo sapiens) (UniProt P40763); test: Inhibition of STAT3 in human SUM149PT cells assessed as reduction of survivin mRNA expression at 0.3 to 1 uM after 24 hrs by RT-PCR analysis; type: cell-based
Method in brief: (§6)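 HS578T and SUM149PT cells treated for 24 h with increasing concentrations. Transcripts measured by RT-PCR, normalized to GAPDH as loading control.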

[12] = system: SUM149PT; test: Cytotoxicity against human SUM149PT cells after 72 hrs by MTT assay; type: functional, cell-based; method in brief: as §1
[13] = system: MDA-MB-468; test: Cytotoxicity against human MDA-MB-468 cells after 72 hrs by MTT assay; type: functional, cell-based; method in brief: as §1
[14] = system: A549; test: Antitumor activity against human A549 cells xenografted in athymic Balb/c nude mouse at 10 mg/kg, ip administered every other day for 27 days measured on day 9; type: functional; conditions: route intraperitoneal, read-out: TGI; method in brief: as §5
[15] = biological target: Signal transducer and activator of transcription 3 (Homo sapiens) (UniProt P40763); test: Inhibition of STAT3 in human Hs578T cells assessed as reduction of survivin mRNA expression at 0.3 to 1 uM after 24 hrs by RT-PCR analysis; type: cell-based; conditions: Hs-578T; method in brief: as §6
[16] = system: SUM149PT; test: Induction of PTPN6 mRNA expression in human SUM149PT cells after 24 hrs by RT-PCR analysis; type: functional, cell-based; method in brief: as §3
[17] = system: SUM149PT; test: Antitumor activity against human SUM149 cells xenografted in athymic Balb/c nude mouse assessed as reduction in pSTAT3 level at 30 mg/kg, ip administered every other day for 5 days measured on day 5 by Western blotting analysis; type: functional, organism-based; parameters: dose 30 mg/kg
Method in brief: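 SUM149 subcutaneous xenografts in nude mice (n = 5), dosed ip every other day in Cremophore/PEG400/PBS vehicle. Tumors taken on day 5 were immunoblotted for PTPN6, STAT3 and pSTAT3, with GAPDH as control. PTPN6 quantified by densitometry with a one-tailed t test.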

[18] = biological target: Signal transducer and activator of transcription 3 (Homo sapiens) (UniProt P40763); test: Inhibition of STAT3C-mediated transcription in human Hs578T cells at 1 uM after 24 hrs by luciferase reporter gene assay; type: cell-based; conditions: Hs-578T
Method in brief: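 HS578T cells co-transfected with a constitutively active STAT3 (STAT3C) expression vector and the APRE-Luc reporter. Treated at 1 μM for 24 h, with JAK2 inhibitor AZD1480 for comparison. Luciferase measured; mean ± SD of triplicates.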

[19] = system: Hs-578T; test: Induction of PTPN6 protein expression in human Hs578T cells transfected with PTPN6-siRNA after 24 hrs by Western blotting analysis; type: functional, cell-based
Method in brief: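 HS578T cells transfected with 100 nM control or PTPN6 siRNA using Lipofectamine 2000 in serum-free medium. Medium with 20% FBS added after 4 h, and cells kept 3 days. Then treated with DMSO or compound for 24 h. PTPN6 and phospho-STAT3 immunoblotted and quantified by ImageJ densitometry.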

[20] = system: A549; test: Antitumor activity against human A549 cells xenografted in athymic Balb/c nude mouse at 10 mg/kg, ip administered every other day for 27 days measured up to day 27; type: functional; conditions: 648 h, route intraperitoneal, read-out: TGI; method in brief: as §5
[21] = biological target: Tyrosine-protein phosphatase non-receptor type 6 (Homo sapiens) (UniProt P29350); test: Induction of PTPN6 in human Hs578T cells assessed as inhibition of STAT3 phosphorylation at 3 uM after 16 hrs by Western blotting analysis in presence of pervanadate; type: cell-based; conditions: Hs-578T
Method in brief: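 HS578T and SUM149PT cells treated for 16 h without or with increasing pervanadate as a phosphatase inhibitor; JAK1/2 inhibitor CP690550 run in parallel. Lysates immunoblotted for phospho-STAT3 (Y705), with β-actin as loading control.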

Sequence of Signal transducer and activator of transcription 3 (Homo sapiens) (P40763 whole entry): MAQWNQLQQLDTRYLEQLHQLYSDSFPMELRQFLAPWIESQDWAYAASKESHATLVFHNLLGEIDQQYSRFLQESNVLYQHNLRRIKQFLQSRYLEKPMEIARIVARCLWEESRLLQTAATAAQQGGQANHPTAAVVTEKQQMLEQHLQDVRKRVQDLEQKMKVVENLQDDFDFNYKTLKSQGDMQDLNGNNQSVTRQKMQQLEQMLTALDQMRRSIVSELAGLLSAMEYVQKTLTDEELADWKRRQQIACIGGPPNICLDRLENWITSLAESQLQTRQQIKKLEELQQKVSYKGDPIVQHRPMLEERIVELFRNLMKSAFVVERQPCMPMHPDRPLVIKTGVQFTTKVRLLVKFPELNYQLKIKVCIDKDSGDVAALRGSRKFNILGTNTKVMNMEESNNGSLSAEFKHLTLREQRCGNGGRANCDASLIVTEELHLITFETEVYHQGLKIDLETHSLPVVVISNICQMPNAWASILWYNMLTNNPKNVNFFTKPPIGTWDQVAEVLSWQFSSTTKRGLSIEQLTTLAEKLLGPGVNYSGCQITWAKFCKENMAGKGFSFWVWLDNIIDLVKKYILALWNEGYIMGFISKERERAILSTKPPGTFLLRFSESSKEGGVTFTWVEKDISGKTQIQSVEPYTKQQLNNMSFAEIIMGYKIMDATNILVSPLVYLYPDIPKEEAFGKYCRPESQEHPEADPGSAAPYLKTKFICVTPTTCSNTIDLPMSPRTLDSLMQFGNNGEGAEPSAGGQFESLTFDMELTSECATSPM
Sequence of Tyrosine-protein phosphatase non-receptor type 6 (Homo sapiens) (P29350 whole entry): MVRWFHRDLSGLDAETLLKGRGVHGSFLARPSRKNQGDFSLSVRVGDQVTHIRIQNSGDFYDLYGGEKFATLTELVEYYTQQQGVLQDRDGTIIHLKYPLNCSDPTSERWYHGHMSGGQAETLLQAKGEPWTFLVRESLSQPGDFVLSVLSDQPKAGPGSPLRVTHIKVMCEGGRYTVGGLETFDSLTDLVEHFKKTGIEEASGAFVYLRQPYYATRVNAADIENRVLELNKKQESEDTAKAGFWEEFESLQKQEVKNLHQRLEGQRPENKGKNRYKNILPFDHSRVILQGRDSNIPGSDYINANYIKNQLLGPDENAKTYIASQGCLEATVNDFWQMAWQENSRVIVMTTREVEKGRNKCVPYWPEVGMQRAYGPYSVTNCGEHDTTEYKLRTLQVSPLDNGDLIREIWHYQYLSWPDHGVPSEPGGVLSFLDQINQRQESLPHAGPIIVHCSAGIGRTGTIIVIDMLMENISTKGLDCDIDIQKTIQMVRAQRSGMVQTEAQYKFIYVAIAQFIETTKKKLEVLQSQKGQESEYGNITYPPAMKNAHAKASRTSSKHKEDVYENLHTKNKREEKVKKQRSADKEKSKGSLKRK

With Cc1c(OS(=O)(=O)c2cccc3c(N(C)C)cccc23)ccc2c1[nH]c1cc(O)ccc12 the Activity [1] was “Active”, the inhibition [2] was “Dose-dependent effect” and the inhibition [3] was “Active”. For the same molecule, the Activity [4] was “Active”, the Activity [5] was “Dose-dependent effect” and the Activity [6] was “Non-toxic”. For the same molecule, the inhibition in vivo at 10 mg/kg [7] was 68.7%, the Activity [8] was “Non-toxic” and the inhibition [9] was “Active”. For the same molecule, the Activity [10] was “Active”, the inhibition [11] was “Active” and the Activity [12] was “Active”. The Activity [13] was “Active”, the inhibition in vivo at 10 mg/kg [14] was 73.8% and the inhibition [15] was “Active”. The Activity [16] was “Dose-dependent effect”, the Activity [17] was “Active” and the inhibition [18] was “Active”. The Activity [19] was “inactive”, the inhibition in vivo at 10 mg/kg [20] was 54.9% and the inhibition [21] was “inactive”.
